ChEMBL document CHEMBL3525963, “Tissue distribution and elimination of [14C]apixaban in rats” (Drug Metab Dispos, 2011)

Columns and labels:
Parameters in all cases: dose 5 mg/kg, dosed compound name [14C]-apixaban, route oral
Details in all cases: in vivo
Lung [1] = test: Biodistribution in pregnant Sprague-Dawley rat lung at 5 mg/kg, po administered as single dose measured after 8 hrs; type: ADME, organism-based
[2] = Drug level in lactating Sprague-Dawley rat milk at 5 mg/kg, po administered as single dose after 0 to 24 hrs; type: ADME, organism-based
Brain = test: Biodistribution in pregnant Sprague-Dawley rat brain at 5 mg/kg, po administered as single dose measured after 0.5 hrs; type: ADME, organism-based
Lung [3] = test: Biodistribution in female Sprague-Dawley rat lung at 5 mg/kg, po administered as single dose measured after 24 hrs; type: ADME, organism-based
How it was run: (§1)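 Quantitative whole-body autoradiography was run after a single 5 mg/kg (100 μCi/kg) oral gavage to fasted female or pregnant SD rats, one rat per time point. Carcasses were frozen in hexane/dry ice, and 40 µm sagittal sections were dried at −20°C for at least 48 h. Sections were exposed to a phosphor plate alongside [14C]glucose standards (0.001–6.5 µCi/g). Results are µg eq/g, with LLOQ 0.037 µg eq/g.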

Blood [4] = test: Biodistribution in male Sprague-Dawley rat blood at 5 mg/kg, po administered as single dose measured after 1 hr; type: ADME, organism-based
How it was run: (§2)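 [¹⁴C]Apixaban given by oral gavage at 5 mg/kg (100 μCi/kg) in 0.5% Tween 80 in Labrafil (1.0 mg/mL dosing solution) to rats fasted overnight through 4 h post-dose. One rat per time point; carcass frozen in hexane/dry ice. Quantitative whole-body autoradiography used 40 µm sagittal sections and a phosphor imaging plate calibrated with [¹⁴C]glucose standards (0.001–6.5 μCi/g). Read-out in µg eq apixaban/g; LLOQ 0.037 μg eq/g.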

Adrenal gland = test: Biodistribution in male Sprague-Dawley rat adrenal gland at 5 mg/kg, po administered as single dose measured after 0.5 hrs; type: ADME, organism-based; how it was run: as §2
Rattus norvegicus [5] = test: Biodistribution in female Sprague-Dawley rat kidney cortex at 5 mg/kg, po administered as single dose measured after 72 hrs; type: ADME, organism-based; how it was run: as §1
Blood [6] = test: Cmax in pregnant Sprague-Dawley rat blood at 5 mg/kg, po administered as single dose; type: ADME, organism-based
How it was run: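 Fasted male, female or pregnant SD rats received a single oral gavage of 5 mg/kg (100 μCi/kg) in 0.5% Tween 80/Labrafil. One rat was killed per time point, up to 168 h (48 h for pregnant). Blood was collected into K3EDTA. Blood radioactivity came from autoradiogram or LSC data, and Cmax was taken from the concentration-time profile.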

Rattus norvegicus [7] = test: Biodistribution in male Sprague-Dawley rat bone marrow at 5 mg/kg, po administered as single dose measured after 72 hrs; type: ADME, organism-based
How it was run: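 Fasted male SD rats (225-252 g) each received one oral gavage dose of [14C]apixaban, 5 mg/kg (100 μCi/kg), in 0.5% Tween 80/Labrafil vehicle. One rat was killed per time point, from 0.5 to 168 h. Frozen carcasses were cut into 40 µm sagittal whole-body sections and read by QWBA phosphor imaging against [14C]glucose calibrants. Results are in µg apixaban eq/g; BLQ <0.037 µg eq/g.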

Rattus norvegicus [8] = test: Biodistribution in pregnant Sprague-Dawley rat brown fat at 5 mg/kg, po administered as single dose measured after 8 hrs; type: ADME, organism-based, Brown adipose tissue
Blood [9] = test: Biodistribution in pregnant Sprague-Dawley rat blood at 5 mg/kg, po administered as single dose measured after 8 hrs; type: ADME, organism-based
How it was run: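 Fasted pregnant SD rats (n=6, 270-319 g) each received one oral gavage dose of [14C]apixaban, 5 mg/kg (100 μCi/kg), in 0.5% Tween 80/Labrafil. One rat was killed at each of 0.5, 1, 4, 8, 24 and 48 h. Carcasses were frozen in hexane/dry ice, cut into 40 µm sagittal sections, exposed to phosphor plates and quantified against [14C]glucose standards as µg eq/g. LLOQ was 0.037 µg eq/g.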

Radiolabel recovery (Lung [1]): 0.15 ugequiv/g
Radiolabel recovery [2]: 4.6 µg/mL
Radiolabel recovery (Brain): 0.05 ugequiv/g
Radiolabel recovery (Blood [4]): 1.18 ugequiv/g
Radiolabel recovery (Adrenal gland): 0.59 ugequiv/g
Radiolabel recovery (Rattus norvegicus [5]): Not detected assumed BLQ
Cmax (Blood [6]): 1440 ngequiv/g
Radiolabel recovery (Rattus norvegicus [8]): 0.06 ugequiv/g
Radiolabel recovery (Blood [9]): 0.09 ugequiv/g
Structure (SMILES): COc1ccc(-n2nc(C(N)=O)c3c2C(=O)N(c2ccc(N4CCCC[14C]4=O)cc2)CC3)cc1
Radiolabel recovery (Lung [3]): Not sampled as not visualised in autoradiograph
Radiolabel recovery (Rattus norvegicus [7]): Not sampled as not visualised in autoradiograph
